Broadly, the IC50 is the concentration needed to halve the response being measured. A low value points to greater potency in that assay. The term EC50 denotes the midpoint of the concentration-response curve. Low values mean a more potent agent, high ones a less potent agent.

The record followed here is ChEMBL document CHEMBL1143519, “2-Piperazinecarboxamides as potent and selective melanocortin subtype-4 receptor agonists” (Bioorg Med Chem Lett, 2005).

Each structure is given as a SMILES string.

For assay [1], the target named is T1, Melanocortin receptor 4 (Homo sapiens, UniProt P32245). The settings on record: at 10 µM.
Assay [2] concerns the target T2, Melanocortin receptor 5 (Homo sapiens, UniProt P33032). The settings on record: at 10 µM.
For assay [3], the target named is Melanocortin receptor (M3 and M4) (Homo sapiens) (UniProt P32245+P41968). Nature of the assay: Selectivity for human melanocortin 3 receptor over melanocortin 4 receptor expressed in CHO cells; control 1 nM. In kind it is cell-based.
Assay [4] can be described thus: Selectivity for human melanocortin 3 receptor over melanocortin 5 receptor expressed in CHO cells; control 6 nM. Format: cell-based.
The target in assay [5] is T1, Melanocortin receptor 4. Kind of assay: Inhibitory concentration to displace [125I]NDP-alpha-MSH from human melanocortin 4 receptor expressed in CHO cells; Control 19 nM. Format: cell-based.
Assay [6] addresses T1, Melanocortin receptor 4. Nature of the assay: Concentration of compound at 50% maximum cAMP accumulation mediated by human melanocortin 4 receptor. In kind it is functional. A general note: Cyclic AMP is a second messenger, typically raised through Gs and lowered through Gi signalling.
Assay [7] deals with T3, Melanocortin receptor 3 (Homo sapiens, UniProt P41968). The following applies: at 10 µM.
The target of assay [8] is T2, Melanocortin receptor 5. Nature of the assay: Concentration of compound at 50% maximum cAMP accumulation mediated by human melanocortin 5 receptor. In kind it is functional.
The next assay is filed under the species Rattus norvegicus. Kind of assay: Covalent binding to rat microsomal proteins after 30 min of incubation with [3H]-compound in the presence of NADPH (n=3). Format: functional. Put shortly:
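Tritium-labelled compound was incubated for 30 min with rat liver microsomes plus NADPH. Radioactivity bound covalently to microsomal protein was expressed as pmol equivalents per mg protein. Values are mean ± standard deviation of n = 3.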

For assay [9], the target named is T3, Melanocortin receptor 3. Kind of assay: Concentration of compound at 50% maximum cAMP accumulation mediated by human melanocortin 3 receptor. Format: functional.

T1 sequence (P32245 whole entry): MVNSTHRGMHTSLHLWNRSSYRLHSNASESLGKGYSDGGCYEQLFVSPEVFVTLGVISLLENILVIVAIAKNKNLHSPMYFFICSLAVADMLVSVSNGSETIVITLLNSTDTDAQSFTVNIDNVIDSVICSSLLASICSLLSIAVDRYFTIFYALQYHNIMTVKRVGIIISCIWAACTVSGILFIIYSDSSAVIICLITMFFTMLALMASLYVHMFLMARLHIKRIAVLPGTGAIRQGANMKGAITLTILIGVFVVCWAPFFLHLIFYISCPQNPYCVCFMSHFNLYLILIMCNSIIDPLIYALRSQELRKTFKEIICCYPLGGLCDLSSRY
T3 sequence (P41968 whole entry): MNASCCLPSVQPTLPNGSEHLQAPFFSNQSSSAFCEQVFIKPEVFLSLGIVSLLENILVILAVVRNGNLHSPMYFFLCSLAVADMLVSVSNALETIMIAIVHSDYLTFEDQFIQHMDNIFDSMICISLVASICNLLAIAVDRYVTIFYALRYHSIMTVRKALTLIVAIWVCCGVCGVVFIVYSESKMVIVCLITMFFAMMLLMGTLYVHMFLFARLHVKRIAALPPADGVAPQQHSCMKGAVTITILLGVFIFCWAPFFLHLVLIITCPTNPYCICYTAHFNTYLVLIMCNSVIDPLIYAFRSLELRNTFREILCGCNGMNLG
T2 sequence (P33032 whole entry): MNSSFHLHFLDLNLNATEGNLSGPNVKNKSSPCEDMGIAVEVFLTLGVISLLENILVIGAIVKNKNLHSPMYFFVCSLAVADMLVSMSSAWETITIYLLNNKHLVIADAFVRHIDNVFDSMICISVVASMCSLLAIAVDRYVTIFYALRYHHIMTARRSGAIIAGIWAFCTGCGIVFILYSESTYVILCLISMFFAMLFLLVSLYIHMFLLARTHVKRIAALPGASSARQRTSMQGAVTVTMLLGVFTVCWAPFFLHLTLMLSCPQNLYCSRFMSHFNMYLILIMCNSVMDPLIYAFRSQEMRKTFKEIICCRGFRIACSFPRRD

Turning to `CC[C@@H]1CN[C@H](C(=O)N[C@H](Cc2ccc(F)cc2)C(=O)N2CCC(C(=O)NC(C)(C)C)(C3CCCCC3)CC2)CN1`, the Accumulation came to 69% on Melanocortin receptor 4 [1], 45% on Melanocortin receptor 5 [2] and 6% on Melanocortin receptor 3 [7]. For the same compound, the results for the Selectivity in [3] and in assay [4] were 59 and 75, respectively. At Melanocortin receptor 4 [5], this compound came in with an IC50 of 40 nM. On Melanocortin receptor 4 [6], this compound yielded an EC50 of 150 nM.

On to `CC(C)[C@H]1CN[C@H](C(=O)N[C@H](Cc2ccc(F)cc2)C(=O)N2CCC(C(=O)NC(C)(C)C)(C3CCCCC3)CC2)CN1`, for which the Accumulation at Melanocortin receptor 4 [1] amounted to 82%; on Melanocortin receptor 5 [2], 49%; at Melanocortin receptor 3 [7], 8%. In addition, the 50% effective concentration (EC50) on Melanocortin receptor 5 [8] is 340 nM; on Melanocortin receptor 4 [6], 3 nM. Further, the Selectivity in assay [3] worked out at 140; in [4], 116. In addition, in the assay listed under Rattus norvegicus, the Activity was found to be 107. For the same compound, the IC50 at Melanocortin receptor 4 [5] came to 4 nM.

Regarding `CC[C@@H]1CN[C@H](C(=O)N[C@H](Cc2ccc(F)cc2)C(=O)N2CCC(C(=O)NC(C)(C)C)(C3CCCCC3)CC2)CN1C`, the Accumulation at Melanocortin receptor 4 [1] was determined as 58%; at Melanocortin receptor 5 [2] it was 36%; on Melanocortin receptor 3 [7] it was 8%. Moreover, the EC50 turned out to be 2400 nM at Melanocortin receptor 5 [8] and 330 nM on Melanocortin receptor 4 [6]. For the same compound, the results for the Selectivity in [3] and in [4] were 36 and 49, respectively. On Melanocortin receptor 4 [5], this compound came in with a half-maximal inhibitory concentration (IC50) of 46 nM.

Turning to `C[C@H]1CN[C@H](C(=O)N[C@H](Cc2ccc(F)cc2)C(=O)N2CCC(C(=O)NC(C)(C)C)(C3CCCCC3)CC2)CN1`, the Accumulation on Melanocortin receptor 4 [1] is 79%; on Melanocortin receptor 5 [2], 42%; at Melanocortin receptor 3 [7], 6%. The concentration for a half-maximal effect (EC50) came to 880 nM at Melanocortin receptor 5 [8] and 8 nM on Melanocortin receptor 4 [6]. For the same compound, the Selectivity in [3] was 86; in assay [4], 87. The Activity in the assay listed under Rattus norvegicus was 50. The same compound gave an IC50 at Melanocortin receptor 4 [5] of 6 nM.

As to `CC(C)(C)NC(=O)C1(C2CCCCC2)CCN(C(=O)[C@@H](Cc2ccc(F)cc2)NC(=O)[C@@H]2CN[C@@H](C(C)(C)C)CN2)CC1`, the Accumulation at Melanocortin receptor 4 [1] worked out at 99%; at Melanocortin receptor 5 [2] it was 46%; on Melanocortin receptor 3 [7], 11%. Moreover, the EC50 on Melanocortin receptor 5 [8] was 360 nM; at Melanocortin receptor 4 [6] it was 7 nM. Also, the figures for the Selectivity in assay [3] and in [4] were 116 and 39, respectively. The compound also had an IC50 on Melanocortin receptor 4 [5] of 5 nM.

With `CC(C)C1CNC[C@@H](C(=O)N[C@H](Cc2ccc(F)cc2)C(=O)N2CCC(C(=O)NC(C)(C)C)(C3CCCCC3)CC2)N1` (some centres undefined), the Accumulation at Melanocortin receptor 4 [1] stood at 92%; on Melanocortin receptor 5 [2] it was 10%; on Melanocortin receptor 3 [7], 4%. The Selectivity was found to be 81 in assay [3] and 105 in assay [4]. The Activity in the assay filed under Rattus norvegicus came to 216. Besides, at Melanocortin receptor 4 [5], the half-inhibitory concentration (IC50) turned out to be 11 nM. Also, at Melanocortin receptor 4 [6], the EC50 came to 18 nM.

As for `CC[C@H]1CN[C@H](C(=O)N[C@H](Cc2ccc(F)cc2)C(=O)N2CCC(C(=O)NC(C)(C)C)(C3CCCCC3)CC2)CN1C`, the Accumulation at Melanocortin receptor 4 [1] amounted to 85%; on Melanocortin receptor 5 [2], 56%; at Melanocortin receptor 3 [7], 29%. For the same compound, the figures for the half-maximal effective concentration (EC50) on Melanocortin receptor 3 [9], on Melanocortin receptor 5 [8] and at Melanocortin receptor 4 [6] were 150 nM, 450 nM and 2 nM, respectively. The Selectivity was 116 in [3] and 192 in assay [4]. The compound further yielded an IC50 at Melanocortin receptor 4 [5] of 3 nM.

As to `CC(C)(C)NC(=O)C1(C2CCCCC2)CCN(C(=O)[C@@H](Cc2ccc(F)cc2)NC(=O)[C@@H]2CNC3(CC3)CN2)CC1`, the Accumulation at Melanocortin receptor 4 [1] turned out to be 53%; on Melanocortin receptor 5 [2], 36%; at Melanocortin receptor 3 [7], 6%. Also, the EC50 was 1900 nM at Melanocortin receptor 5 [8] and 41 nM on Melanocortin receptor 4 [6]. Moreover, the Selectivity in assay [3] was 42; in assay [4], 61. The compound also returned an IC50 at Melanocortin receptor 4 [5] of 17 nM.

On to `CC(C)[C@@H]1CN[C@H](C(=O)N[C@H](Cc2ccc(F)cc2)C(=O)N2CCC(C(=O)NC(C)(C)C)(C3CCCCC3)CC2)CN1`, for which the values for the Accumulation at Melanocortin receptor 4 [1], on Melanocortin receptor 5 [2] and at Melanocortin receptor 3 [7] were 77%, 41% and 6%, respectively. In addition, the values for the EC50 at Melanocortin receptor 5 [8] and at Melanocortin receptor 4 [6] were 1400 nM and 42 nM, respectively. In addition, the Selectivity in assay [3] amounted to 61; in assay [4] it was 49. At Melanocortin receptor 4 [5], this compound returned a half-maximal inhibitory concentration (IC50) of 20 nM.

Take `CC(C)(C)NC(=O)C1(C2CCCCC2)CCN(C(=O)[C@@H](Cc2ccc(F)cc2)NC(=O)[C@@H]2CN[C@@H](C3CC3)CN2)CC1`: the Accumulation on Melanocortin receptor 4 [1] came out at 102%; on Melanocortin receptor 5 [2], 44%; on Melanocortin receptor 3 [7], 9%. Further, the concentration for a half-maximal effect (EC50) stood at 760 nM on Melanocortin receptor 5 [8] and 5 nM on Melanocortin receptor 4 [6]. Moreover, the Selectivity in assay [3] is 119; in assay [4], 59. Moreover, the Activity in the assay filed under Rattus norvegicus was found to be 103. Also, the half-inhibitory concentration (IC50) at Melanocortin receptor 4 [5] was 8 nM.

As for `CC(C)(C)NC(=O)C1(C2CCCCC2)CCN(C(=O)[C@@H](Cc2ccc(F)cc2)NC(=O)[C@@H]2CN[C@@H](C3(C)CC3)CN2)CC1`, the results for the Accumulation at Melanocortin receptor 4 [1], on Melanocortin receptor 5 [2] and on Melanocortin receptor 3 [7] were 95%, 62% and 10%, respectively. In addition, the EC50 on Melanocortin receptor 5 [8] stood at 300 nM; on Melanocortin receptor 4 [6] it was 7 nM. Also, the Selectivity in [3] is 99; in assay [4], 40. The compound further displayed an IC50 at Melanocortin receptor 4 [5] of 5 nM.

On to `CC(C)(C)NC(=O)C1(C2CCCCC2)CCN(C(=O)[C@@H](Cc2ccc(F)cc2)NC(=O)[C@@H]2CN[C@H](C3CC3)CN2)CC1.CC(F)(F)C(=O)O`, for which the Accumulation on Melanocortin receptor 4 [1] is 67%; at Melanocortin receptor 5 [2] it was 33%; on Melanocortin receptor 3 [7], 4%. The 50% effective concentration (EC50) on Melanocortin receptor 5 [8] came out at 1400 nM; on Melanocortin receptor 4 [6] it was 36 nM. Further, the Selectivity in assay [3] came to 42; in [4], 65. Also, the concentration for half-maximal inhibition (IC50) on Melanocortin receptor 4 [5] worked out at 25 nM.

Consider `CC(C)(C)NC(=O)C1(C2CCCCC2)CCN(C(=O)[C@@H](Cc2ccc(F)cc2)NC(=O)[C@@H]2CN[C@H](C(C)(C)C)CN2)CC1`, for which the Accumulation was determined as 77% at Melanocortin receptor 4 [1], 54% at Melanocortin receptor 5 [2] and 5% on Melanocortin receptor 3 [7]. Further, the concentration for a half-maximal effect (EC50) amounted to 1000 nM at Melanocortin receptor 5 [8] and 91 nM on Melanocortin receptor 4 [6]. Besides, the Selectivity is 48 in assay [3] and 26 in assay [4]. Also, the IC50 at Melanocortin receptor 4 [5] came out at 29 nM.

With `CC(C)(C)NC(=O)C1(C2CCCCC2)CCN(C(=O)[C@@H](Cc2ccc(F)cc2)NC(=O)[C@@H]2CN[C@H](C3(C)CC3)CN2)CC1`, the Accumulation on Melanocortin receptor 4 [1] worked out at 69%; at Melanocortin receptor 5 [2], 56%; at Melanocortin receptor 3 [7], 5%. Besides, the EC50 is 920 nM at Melanocortin receptor 5 [8] and 93 nM at Melanocortin receptor 4 [6]. The Selectivity was found to be 49 in [3] and 23 in assay [4]. This compound also yielded an IC50 at Melanocortin receptor 4 [5] of 24 nM.

On to `CC[C@H]1CN[C@H](C(=O)N[C@H](Cc2ccc(F)cc2)C(=O)N2CCC(C(=O)NC(C)(C)C)(C3CCCCC3)CC2)CN1`, for which the figures for the Accumulation at Melanocortin receptor 4 [1], at Melanocortin receptor 5 [2] and on Melanocortin receptor 3 [7] were 89%, 43% and 9%, respectively. Also, the 50% effective concentration (EC50) amounted to 710 nM on Melanocortin receptor 5 [8] and 5 nM on Melanocortin receptor 4 [6]. The Selectivity in assay [3] is 152; in assay [4], 126. Also, on Melanocortin receptor 4 [5], the 50% inhibitory concentration (IC50) worked out at 3 nM.

As to `CC(C)N(C(=O)C1(C2CCCCC2)CCN(C(=O)[C@@H](Cc2ccc(F)cc2)NC(=O)[C@@H]2CN(C)CCN2)CC1)C(C)C`, in the assay filed under Rattus norvegicus, the Activity worked out at 2150.
